Data: ChEMBL document CHEMBL1148584, “Effect of polyamine homologation on the transport and biological properties of heterocyclic amidines” (J Med Chem, 2006)

What was measured:
Phosphodiesterase 1 = Phosphodiesterase 1 (Bos taurus, UniProt Q01061+P14100); test: Inhibition of bovine calmodulin-activated cAMP dependent phosphodiesterase; type: protein assay
Summary of the method: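 Crude bovine heart PDE preparation containing calmodulin and Ca²⁺ (0.2 milliunit). Incubated 20 min at 37 °C with 0.1 mM [8-³H]cAMP and graded drug concentrations in 30 mM Tris-HCl, 3 mM MgSO₄, 0.6 mM AMP. Stopped with ZnSO₄; Ba(OH)₂ precipitated AMP with BaSO₄; supernatant radioactivity counted. IC50 is the concentration giving 50% inhibition.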

L1210 [1] = test: Intracellular level of conjugate in L1210 cells in the presence of DFMO at 10 uM; type: functional, cell-based; conditions: Mus musculus
Summary of the method: (§1)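 L1210 cells in RPMI 1640/10% FCS with 2 mM aminoguanidine, seeded at 4 × 10⁴ cells/mL. Conjugate, with or without 5 mM DFMO, added at seeding; cells cultured 48 h, washed in cold NaCl, and extracted with 0.2 N HClO₄. Conjugate and free putrescine, spermidine and spermine quantified by ion-pair HPLC (UV 254 nm, fluorescence ex 345/em 455 nm); normalised to protein. Student's t-test, p<0.05.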

CHO [2] = test: Inhibition of cell growth in CHO cells in the presence of DFMO; type: functional, cell-based; conditions: Cricetulus griseus
Summary of the method: (§2)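 L1210 cells seeded at 5 × 10⁴ cells/mL with conjugate added at seeding; CHO/CHO-MG plated at 2 × 10³ cells/mL with conjugate added after overnight (24 h). 5 mM DFMO added together with conjugate; medium contains 2 mM aminoguanidine. After 48 h, growth read by MTT formazan absorbance at 540 nm. IC50 is 50% growth inhibition; mean of three determinations.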

CHO [3] = test: Cellular uptake in CHO cells at 50 uM; type: ADME, cell-based, Cricetulus griseus; conditions: chinese hamster
Summary of the method: (§3)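 CHO (RPMI 1640, 10% FCS, 2 mM aminoguanidine) and CHO-MG (plus L-proline) cells seeded at 2 × 10⁵ cells/mL. Conjugate added 24 h after seeding and cells harvested 24 h later, then washed in cold 0.14 M NaCl and sonicated in 0.2 N HClO₄. Supernatant analysed by ion-pair reversed-phase HPLC (n-octanesulfonate), expressed as nmol/mg protein; mean ± SD of three determinations.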

CHO-MG [4] = test: Cellular uptake in CHO-MG cells at 50 uM; type: ADME, cell-based, Cricetulus griseus; conditions: chinese hamster; summary of the method: as §3
[5] = Selectivity for uptake CHO cell line over CHO-MG cell line at 50 uM; type: functional, Cricetulus griseus
Summary of the method: (§4)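 Ratio of intracellular conjugate level in CHO over CHO-MG cells. Both lines were exposed to conjugate 24 h after seeding at 2 × 10⁵ cells/mL, for 24 h with 2 mM aminoguanidine in the medium. Levels were measured by ion-pair HPLC of perchloric extracts and normalised to protein (nmol/mg).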

L1210 [6] = test: Intracellular level of putrescine in L1210 cells in the absence of DFMO at 10 uM; type: functional, cell-based; conditions: Mus musculus; summary of the method: as §1
L1210 [7] = test: Intracellular level of putrescine in L1210 cells in the presence of DFMO at 10 uM; type: functional, cell-based; conditions: Mus musculus; summary of the method: as §1
L1210 [8] = test: Intracellular level of spermine in L1210 cells in the absence of DFMO at 10 uM; type: functional, cell-based; conditions: Mus musculus; summary of the method: as §1
L1210 [9] = test: Intracellular level of conjugate in L1210 cells in the absence of DFMO at 10 uM; type: functional, cell-based; conditions: Mus musculus; summary of the method: as §1
L1210 [10] = test: Intracellular level of spermine in L1210 cells in the presence of DFMO at 10 uM; type: functional, cell-based; conditions: Mus musculus; summary of the method: as §1
L1210 [11] = test: Inhibition of cell growth in L1210 cells in the presence of DFMO; type: functional, cell-based; conditions: Mus musculus; summary of the method: as §2
CHO-MG [12] = test: Inhibition of cell growth in CHO-MG cells in the presence of DFMO; type: functional, cell-based; conditions: Cricetulus griseus; summary of the method: as §2
L1210 [13] = test: Intracellular level of spermidine in L1210 cells in the absence of DFMO at 10 uM; type: functional, cell-based; conditions: Mus musculus; summary of the method: as §1
L1210 [14] = test: Intracellular level of spermidine in L1210 cells in the presence of DFMO at 10 uM; type: functional, cell-based; conditions: Mus musculus; summary of the method: as §1
L1210 [15] = test: Intracellular level of spermine in L1210 cells in the absence of DFMO at 20 uM; type: functional, cell-based; conditions: Mus musculus; summary of the method: as §1
L1210 [16] = test: Intracellular level of spermine in L1210 cells in the presence of DFMO at 20 uM; type: functional, cell-based; conditions: Mus musculus; summary of the method: as §1
L1210 [17] = test: Intracellular level of conjugate in L1210 cells in the absence of DFMO at 20 uM; type: functional, cell-based; conditions: Mus musculus; summary of the method: as §1
L1210 [18] = test: Intracellular level of polyamine in L1210 cells in the presence of DFMO at 20 uM; type: functional, cell-based; conditions: Mus musculus; summary of the method: as §1
[19] = Selectivity for uptake in CHO cell line over CHO-MG cell line at 25 uM; type: functional, Cricetulus griseus; summary of the method: as §4
CHO [20] = test: Cellular uptake in CHO cells at 25 uM; type: ADME, cell-based, Cricetulus griseus; conditions: chinese hamster; summary of the method: as §3
CHO-MG [21] = test: Cellular uptake in CHO-MG cells at 25 uM; type: ADME, cell-based, Cricetulus griseus; conditions: chinese hamster; summary of the method: as §3
L1210 [22] = test: Intracellular level of putrescine in L1210 cells in the absence of DFMO at 20 uM; type: functional, cell-based; conditions: Mus musculus; summary of the method: as §1
L1210 [23] = test: Intracellular level of putrescine in L1210 cells in the presence of DFMO at 20 uM; type: functional, cell-based; conditions: Mus musculus; summary of the method: as §1
L1210 [24] = test: Intracellular level of spermidine in L1210 cells in the absence of DFMO at 20 uM; type: functional, cell-based; conditions: Mus musculus; summary of the method: as §1
L1210 [25] = test: Intracellular level of spermidine in L1210 cells in the presence of DFMO at 20 uM; type: functional, cell-based; conditions: Mus musculus; summary of the method: as §1
CHO [26] = test: Cellular uptake in CHO cells at 10 uM; type: ADME, cell-based, Cricetulus griseus; conditions: chinese hamster; summary of the method: as §3
CHO-MG [27] = test: Cellular uptake in CHO-MG cells at 10 uM; type: ADME, cell-based, Cricetulus griseus; conditions: chinese hamster; summary of the method: as §3
CHO-MG [28] = test: Selectivity for uptake in CHO cell line over CHO-MG cell line at 10 uM; type: functional, cell-based; conditions: Cricetulus griseus; summary of the method: as §4

CN(c1ccccc1)C1c2ccccc2N=C(NCCCO)C1(C)C (stereo unspecified)
IC50 (Phosphodiesterase 1): > 500 µM

CC1C[C@]2(C)C(NCCCNCCCCNCCCN)=Nc3ccccc3[C@@H]2N(C)c2ccccc21 (stereo partly specified)
Drug uptake (L1210 [1]): 1.5 nmol/mg | IC50 (CHO [2]): 9.1 µM | Drug uptake (CHO [3]): 0.66 nmol/mg | Drug uptake (CHO-MG [4]): 0.66 nmol/mg | Selectivity ratio [5]: 1 | Drug uptake (L1210 [6]): 1.5 nmol/mg | Drug uptake (L1210 [7]): 0.04 nmol/mg | Drug uptake (L1210 [8]): 9.7 nmol/mg | Drug uptake (L1210 [9]): 0.59 nmol/mg | Drug uptake (L1210 [10]): 5.8 nmol/mg | IC50 (L1210 [11]): 1 µM | IC50 (Phosphodiesterase 1): 19 µM | IC50 (CHO-MG [12]): 27 µM | Drug uptake (L1210 [13]): 18 nmol/mg | Drug uptake (L1210 [14]): 0.49 nmol/mg

CC1C[C@]2(C)C(NCCCO)=Nc3ccccc3[C@@H]2N(C)c2ccccc21 (stereo partly specified)
IC50 (Phosphodiesterase 1): > 500 µM

CNc1cccc2c1[C@H](C)C[C@]1(C)C(NCCCCN)=Nc3ccccc3[C@H]21
IC50 (CHO [2]): 57 µM | Drug uptake (L1210 [15]): 8.9 nmol/mg | Drug uptake (L1210 [16]): 10 nmol/mg | Drug uptake (L1210 [17]): 23 nmol/mg | Drug uptake (L1210 [18]): 8.2 nmol/mg | IC50 (L1210 [11]): 56 µM | Selectivity ratio [19]: 1.1 | IC50 (Phosphodiesterase 1): 70 µM | IC50 (CHO-MG [12]): 30 µM | Drug uptake (CHO [20]): 8.1 nmol/mg | Drug uptake (CHO-MG [21]): 7.2 nmol/mg | Drug uptake (L1210 [22]): 1.6 nmol/mg | Drug uptake (L1210 [23]): 1 nmol/mg | Drug uptake (L1210 [24]): 14 nmol/mg | Drug uptake (L1210 [25]): 2.1 nmol/mg

OCCCNC1=Nc2ccccc2CC1
IC50 (Phosphodiesterase 1): > 500 µM

CC1C[C@]2(C)C(NCCCCN)=Nc3ccccc3[C@@H]2N(C)c2ccccc21 (stereo partly specified)
IC50 (CHO [2]): 45 µM | Drug uptake (L1210 [15]): 6.3 nmol/mg | Drug uptake (L1210 [16]): 9 nmol/mg | Drug uptake (L1210 [17]): 13 nmol/mg | Drug uptake (L1210 [18]): 8.2 nmol/mg | IC50 (L1210 [11]): 54 µM | Selectivity ratio [19]: 1.1 | IC50 (Phosphodiesterase 1): 116 µM | IC50 (CHO-MG [12]): 24 µM | Drug uptake (CHO [20]): 3.6 nmol/mg | Drug uptake (CHO-MG [21]): 3.3 nmol/mg | Drug uptake (L1210 [22]): 0.85 nmol/mg | Drug uptake (L1210 [23]): 0.7 nmol/mg | Drug uptake (L1210 [24]): 11 nmol/mg | Drug uptake (L1210 [25]): 0.87 nmol/mg

NCCCNCCCCNCCCN [SPERMINE]
IC50 (Phosphodiesterase 1): > 500 µM | IC50 (CHO-MG [12]): > 100 µM

NCCCCNCCCNC1=Nc2ccccc2CC1
Drug uptake (L1210 [1]): 8.2 nmol/mg | Drug uptake (CHO [26]): 11 nmol/mg | Drug uptake (CHO-MG [27]): 1.6 nmol/mg | Ratio (CHO-MG [28]): 6.9 | Drug uptake (L1210 [8]): 7.1 nmol/mg | Drug uptake (L1210 [9]): 4.3 nmol/mg | Drug uptake (L1210 [10]): 12.1 nmol/mg | IC50 (L1210 [11]): > 100 µM | Selectivity ratio [19]: 7 | IC50 (Phosphodiesterase 1): > 500 µM | Drug uptake (CHO [20]): 15.4 nmol/mg | Drug uptake (CHO-MG [21]): 2.2 nmol/mg | Drug uptake (L1210 [13]): 14.5 nmol/mg | Drug uptake (L1210 [14]): 3.2 nmol/mg

NCCCCNCCCN [SPERMIDINE]
IC50 (Phosphodiesterase 1): > 500 µM | IC50 (CHO-MG [12]): > 100 µM
